Assay results published in ChEMBL document CHEMBL1151929, “Synthesis and antiviral activity evaluation of acyclic 2'-azanucleosides bearing a phosphonomethoxy function in the side chain” (Bioorg Med Chem, 2009).
The source made the active and inactive calls.

Tests used:
Assay type in all cases: functional, organism-based
[1] = system: Human alphaherpesvirus 1; assay: Antiviral activity against HSV1 KOS infected in HEL cells assessed as reduction of virus-induced cytopathic effect at 10 to 100 ug/ml
[2] = system: Human alphaherpesvirus 2; assay: Antiviral activity against HSV2 G infected in HEL cells assessed as reduction of virus-induced cytopathic effect at 10 to 100 ug/ml; conditions: strain G
[3] = system: Human alphaherpesvirus 1; assay: Antiviral activity against acyclovir-resistant thymidine kinase-deficient HSV1 KOS infected in HEL cells assessed as reduction of virus-induced cytopathic effect at 10 to 100 ug/ml
[4] = system: Vaccinia virus; assay: Antiviral activity against Vaccinia virus Lederle infected in HEL cells assessed as reduction of virus-induced cytopathic effect at 10 to 100 ug/ml; conditions: Orthopoxvirus vaccinia
[5] = system: Vesicular stomatitis virus; assay: Antiviral activity against VSV infected in HEL cells assessed as reduction of virus-induced cytopathic effect at 10 to 100 ug/ml
[6] = system: Vesicular stomatitis virus; assay: Antiviral activity against VSV infected in human HeLa cells assessed as reduction of virus-induced cytopathic effect at 10 to 100 ug/ml
In short: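 Confluent HeLa cell cultures were inoculated with 100 CCID50 of VSV and allowed to adsorb for 1–2 h. Unbound virus was removed and cultures were incubated with varying compound concentrations. CPE was scored visually when complete in untreated infected controls. EC50 is the concentration reducing CPE by 50%.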

[7] = system: Coxsackievirus B4; assay: Antiviral activity against Coxsackievirus B4 infected in human HeLa cells assessed as reduction of virus-induced cytopathic effect at 10 to 100 ug/ml
In short: (§1)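 Confluent cell monolayers in 96-well plates inoculated with 100 CCID50 of virus; 1–2 h adsorption, residual virus removed, then incubated with varying compound concentrations. CPE scored visually once complete in untreated infected controls; EC50 = concentration reducing virus-induced cytopathicity by 50%. Highest subtoxic concentrations tested 10–100 μg/mL.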

[8] = system: Respiratory syncytial virus; assay: Antiviral activity against RSV Long infected in human HeLa cells assessed as reduction of virus-induced cytopathic effect at 10 to 100 ug/ml; in short: as §1
[9] = system: Human respirovirus 3; assay: Antiviral activity against Parainfluenza virus 3 infected in african green monkey Vero cells assessed as reduction of virus-induced cytopathic effect at 10 to 100 ug/ml; in short: as §1
[10] = system: Mammalian orthoreovirus 1; assay: Antiviral activity against Reovirus 1 infected in african green monkey Vero cells assessed as reduction of virus-induced cytopathic effect at 10 to 100 ug/ml; in short: as §1
[11] = system: Sindbis virus; assay: Antiviral activity against Sindbis virus infected in african green monkey Vero cells assessed as reduction of virus-induced cytopathic effect at 10 to 100 ug/ml; in short: as §1
[12] = system: Coxsackievirus B4; assay: Antiviral activity against Coxsackievirus B4 infected in african green monkey Vero cells assessed as reduction of virus-induced cytopathic effect at 10 to 100 ug/ml; in short: as §1
[13] = system: Punta Toro virus; assay: Antiviral activity against Punta Toro virus infected in african green monkey Vero cells assessed as reduction of virus-induced cytopathic effect at 10 to 100 ug/ml; in short: as §1
[14] = system: Human betaherpesvirus 5; assay: Antiviral activity against HCMV AD169 infected in HEL cells assessed as reduction of virus plaque formation at 10 to 100 ug/ml
In short: (§2)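 HEL fibroblasts in 96-well plates infected with 100 PFU HCMV; 1–2 h adsorption, residual virus removed, incubation with varying compound concentrations. EC50 taken as concentration reducing viral plaque formation by 50%. Highest subtoxic concentrations 10–100 μg/mL.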

[15] = system: Human betaherpesvirus 5; assay: Antiviral activity against HCMV Davis infected in HEL cells assessed as reduction of virus plaque formation at 10 to 100 ug/ml; in short: as §2
[16] = system: Human alphaherpesvirus 3; assay: Antiviral activity against Varicella Zoster virus Oka infected in HEL cells assessed as reduction in viral plaque formation at 10 to 100 ug/ml
[17] = system: Human alphaherpesvirus 3; assay: Antiviral activity against thymidine kinase-deficient Varicella Zoster virus 07/1 infected in HEL cells assessed as reduction in viral plaque formation at 10 to 100 ug/ml
[18] = system: Feline coronavirus; assay: Antiviral activity against Feline coronavirus infected in cat CRFK cells assessed as effect on cell viability at 10 to 100 ug/ml by MTS assay
In short: (§3)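 CRFK feline kidney cells, confluent in 96-well plates, infected with 100 CCID50; after 1–2 h adsorption, inoculum removed and cultures kept with varying compound concentrations until CPE complete in untreated virus controls. Cell viability read by colorimetric formazan-based MTS assay; EC50 = concentration reducing virus-induced cytopathicity by 50%. Top subtoxic concentrations 10–100 μg/mL.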

[19] = system: Felid alphaherpesvirus 1; assay: Antiviral activity against Feline herpesvirus infected in cat CRFK cells assessed as effect on cell viability at 10 to 100 ug/ml by MTS assay; in short: as §3

Measured: Activity

Cc1ccc(S(=O)(=O)N(CCOCP(=O)(O)O)Cn2cc(C)c(=O)[nH]c2=O)cc1
inactive: all assays above

Cc1ccc(S(=O)(=O)N(CCOCP(=O)(O)O)Cn2ccc(N)nc2=O)cc1
inactive: all assays above

Cc1ccc(S(=O)(=O)N(CCOCP(=O)(O)O)Cn2ccc(=O)[nH]c2=O)cc1
inactive: all assays above

Cc1ccc(S(=O)(=O)N(CCOCP(=O)(O)O)Cn2cc(F)c(=O)[nH]c2=O)cc1
inactive: all assays above
